Bioassay records: PubChem BioAssay, The Scripps Research Institute Molecular Screening Center
LYPLA1 inh: counter-screen for PME1 inhibitors: inhibitors of human LYPLA1 | inhibition, % at 5.9 µM | recombinant LYPLA1, FP-Rh probe fluorescence polarization | O75608 | AID 2174 | 0.16% of 320,000 active;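 active = inhibition above the mean of all tested compounds plus 3 SD, set per campaign, cut at about 14% in these data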;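 also: inhibitors block serine hydrolase probe labeling of LYPLA1 so polarization falls; 0% = enzyme with DMSO and 100% = wells lacking LYPLA1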
proCasp3 act: activators of human procaspase-3 | P42574 | recombinant procaspase-3 D3A, Ac-DEVD-pNA absorbance 405 nm | activation, % at 8.5 µM | 0.11% of 330,000 active;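 active = activation above the mean of all tested compounds plus 3 SD, cut at about 21% in these data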;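 also: 0% = DMSO alone and 100% = DMSO wells spiked with extra 5 µM PC-3 D3A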
Target sequence (P42574 whole entry D9A/D28A/D175A): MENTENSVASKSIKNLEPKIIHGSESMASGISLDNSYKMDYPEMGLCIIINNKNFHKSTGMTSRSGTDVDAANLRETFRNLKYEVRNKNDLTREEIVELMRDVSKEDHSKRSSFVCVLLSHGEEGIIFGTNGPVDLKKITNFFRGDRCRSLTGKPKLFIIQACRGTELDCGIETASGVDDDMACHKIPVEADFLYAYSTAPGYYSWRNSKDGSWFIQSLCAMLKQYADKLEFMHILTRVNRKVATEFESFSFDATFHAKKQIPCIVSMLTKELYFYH
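Test system: Procaspase-3 D3A mutant, all three cleavage aspartates alanine | Dosing: Single dose, 8.5 µM nominal compound, 0.8% DMSO | Schedule: 1 h preincubation, 2 h reaction | Technique: 405 nm absorbance of p-nitroaniline, reads at 0 and 120 min | Repeats: One well per compound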
PREPL inh: human PREPL enzyme inhibition. inhibition, % at 5.96 µM. AID 2751. 0.68% of 320,000 active. Q4J6C6. recombinant PREPL, fluorescence polarization activity-based probe;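 also: 0% = enzyme with DMSO and 100% = wells lacking enzyme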
LYPLA2 inh: counter-screen for PME1 inhibitors: inhibitors of human LYPLA2; AID 2177; inhibition, % at 5.9 µM; 0.38% of 320,000 active; O95372; recombinant LYPLA2, FP-Rh probe fluorescence polarization;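 active = inhibition above the screen-wide mean plus 3 SD, limit set per campaign, cut at about 26% in these data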;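 also: 0% = LYPLA2 with DMSO and 100% = wells lacking LYPLA2 enzyme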
proCasp7 act: counter-screen for procaspase-3 activators: activators of human procaspase-7 | recombinant procaspase-7, Ac-DEVD-pNA absorbance 405 nm; D23A/D198A/D206A triple mutant, cannot self-cleave; scale: DMSO 0, 5 µM enzyme 100 | activation, % at 8.5 µM | 0.093% of 330,000 active | AID 463210;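 active = percent activation above the screen-wide mean plus 3 SD, cut at about 25% in these data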
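Test system: Procaspase-7 triple mutant (PC-7 D3A). Also added: Ac-DEVD-pNA substrate, 400 µM as added. Schedule: 1 h enzyme–compound preincubation and 2 h substrate reaction, both 25 °C. Signal: p-Nitroaniline absorbance at 405 nm, read at 0 and 120 min. Control set: low DMSO alone, high DMSO plus 5 µM PC-7.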
PREPL inh cf: confirmation of human PREPL enzyme inhibitors | shares compounds with PREPL inh | recombinant PREPL, fluorescence polarization activity probe | inhibition, % at 5.96 µM | 67% of 2,000 active | AID 2803;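 also: 0% = protein with DMSO and 100% = wells lacking protein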
PC3 D3A act: activates human procaspase-3, dual activator counter-screen | shares compounds with proCasp7 act | recombinant PC-3 D3A, Ac-DEVD-pNA absorbance 405 nm; aspartates 9, 28, 175 changed to alanine; 100% = enzyme control | activation, % at 8.5 µM | 290 tested, under 10 active;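 active = mean percent activation across triplicates above a set limit taken from the earlier primary procaspase-3 screen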;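 also: 0% = DMSO wells and 100% = DMSO wells with 5 µM added PC-3 D3A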
PC7 dual conf: confirmation of dual procaspase activators: human procaspase-7 activation. shares compounds with proCasp7 act. AID 493115. recombinant procaspase-7, Ac-DEVD-pNA absorbance 405 nm; D23A/D198A/D206A mutant that cannot self-cleave. 290 tested, under 10 active. activation, % at 8.5 µM;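 active = mean activation above a set limit carried over from the earlier primary screen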;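 also: 0% = DMSO only and 100% = DMSO with added 5 µM PC-7 enzyme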
* marks the source's active call; other numbers are inactive results; · = not tested or not shown; ! = a repeat was not active. An excerpt weighted towards active compounds, which were near 1.1% of everything screened. Rule as the data show it, unless noted: active = inhibition above about 43%; inactive = the rest.

SMILES	LYPLA1 inh	proCasp3 act	PREPL inh	LYPLA2 inh	proCasp7 act	PREPL inh cf	others
CCCC[C@@H](C)C[C@@H](C)C(=O)N(C)[C@@H](CC(C)C)C(=O)N[C@H](C(=O)N(C)[C@H](C(=O)N1C[C@@H](O)C[C@H]1C(=O)N1C(=O)C=C[C@@H]1C)C(C)C)C(C)OC(C)=O (stereo partly specified)	·	7	50*	·	9	48*
CC(C)CNC(=O)c1c(N)n(Cc2ccc3c(c2)OCO3)c2nc3ccccc3nc12	-7	-5	11	1	71*	·	PC3 D3A act=-29;PC7 dual conf=-34
Cc1ccc(C[n+]2c(-c3ccc(C)cc3)cc(-c3ccc(C)cc3)cc2-c2ccc(C)cc2)cc1	1	-6	55*	1	-13	52*
Cc1ccccc1CCNCc1cc2cccc(C)c2[nH]c1=O	4	3	-6	2	-1	·
Oc1c(Br)cc(Br)cc1Br	1	-4	12	1	7	·
C=C(C)C(Cc1c(OC)ccc(C(=O)/C=C/c2ccc(O)cc2)c1O)OO (stereo unspecified)	·	-4	13	·	-13	·
CN1C[C@H](CNC(=O)OCc2ccccc2)C[C@@H]2c3cccc4c3c(cn4C)C[C@H]21	0	3	64*	3	14	61*
CC[C@@H](CO)NC(=O)[C@@H]1C=C2c3cccc4c3c(cn4C)C[C@H]2N(C)C1	6	1	54*!	10	-1	·
